Measured values taken from paper PMC3107912 (Bioorganic & medicinal chemistry letters, 2011).
Each block holds one compound with its values, some of them ahead of it.

What was measured:
Format in all cases: cell-based
[1] = biological target: T1, S1P4 receptor (Homo sapiens, UniProt O95977); test: S1P4 functional antagonist assay; settings: for fold less potent than the hit (1) at S1P4: versus hit compound 1
T1 sequence (O95977 1-384): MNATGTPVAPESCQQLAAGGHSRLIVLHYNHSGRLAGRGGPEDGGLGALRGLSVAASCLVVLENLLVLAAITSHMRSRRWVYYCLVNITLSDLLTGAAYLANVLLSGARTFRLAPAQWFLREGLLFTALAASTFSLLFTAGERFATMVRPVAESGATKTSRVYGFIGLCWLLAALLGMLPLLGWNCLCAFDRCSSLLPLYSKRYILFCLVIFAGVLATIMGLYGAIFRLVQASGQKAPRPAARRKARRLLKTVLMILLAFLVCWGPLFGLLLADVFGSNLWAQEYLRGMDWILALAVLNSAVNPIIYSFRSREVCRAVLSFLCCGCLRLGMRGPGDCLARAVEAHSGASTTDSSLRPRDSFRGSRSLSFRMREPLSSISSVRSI
Outline: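 U2OS cells co-express a beta-arrestin/TEV protease fusion protein and a beta-lactamase reporter gene under the control of a UAS response element. Beta-lactamase expression is read as FRET from a cleavable, fluorogenic, cell-permeable beta-lactamase substrate. The test compound's antagonism of the S1P4 receptor is reported as an IC50.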

[2] = biological target: S1P2 (Homo sapiens, UniProt O95136); test: S1P selectivity counter screen, functional assay at S1P2
[3] = biological target: S1P1 (Homo sapiens, UniProt P21453); test: S1P selectivity counter screen, functional assay at S1P1
[4] = biological target: S1P3 (Homo sapiens, UniProt Q99500); test: S1P selectivity counter screen, functional assay at S1P3
Sequence of S1P3 (Q99500 whole entry, species assumed): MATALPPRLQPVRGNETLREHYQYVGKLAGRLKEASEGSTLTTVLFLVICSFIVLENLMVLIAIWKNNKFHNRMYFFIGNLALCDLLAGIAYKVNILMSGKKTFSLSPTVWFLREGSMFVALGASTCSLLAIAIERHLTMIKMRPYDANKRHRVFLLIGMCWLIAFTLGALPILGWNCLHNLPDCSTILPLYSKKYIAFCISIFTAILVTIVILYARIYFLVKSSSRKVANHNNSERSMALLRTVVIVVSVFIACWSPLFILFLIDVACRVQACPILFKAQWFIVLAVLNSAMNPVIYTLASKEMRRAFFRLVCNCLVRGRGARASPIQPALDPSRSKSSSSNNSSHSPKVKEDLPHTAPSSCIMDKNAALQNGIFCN

Sequence of S1P2 (O95136 whole entry, species assumed): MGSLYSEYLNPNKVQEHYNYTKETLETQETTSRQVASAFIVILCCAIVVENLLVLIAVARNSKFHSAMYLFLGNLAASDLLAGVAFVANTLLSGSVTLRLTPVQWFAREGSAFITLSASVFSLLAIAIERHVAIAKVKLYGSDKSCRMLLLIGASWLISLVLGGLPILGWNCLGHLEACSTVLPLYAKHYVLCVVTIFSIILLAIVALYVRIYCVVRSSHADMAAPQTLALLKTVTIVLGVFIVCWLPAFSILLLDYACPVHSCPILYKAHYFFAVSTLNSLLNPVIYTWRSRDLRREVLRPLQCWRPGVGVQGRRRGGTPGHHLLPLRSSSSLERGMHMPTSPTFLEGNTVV
Sequence of S1P1 (P21453 whole entry, species assumed): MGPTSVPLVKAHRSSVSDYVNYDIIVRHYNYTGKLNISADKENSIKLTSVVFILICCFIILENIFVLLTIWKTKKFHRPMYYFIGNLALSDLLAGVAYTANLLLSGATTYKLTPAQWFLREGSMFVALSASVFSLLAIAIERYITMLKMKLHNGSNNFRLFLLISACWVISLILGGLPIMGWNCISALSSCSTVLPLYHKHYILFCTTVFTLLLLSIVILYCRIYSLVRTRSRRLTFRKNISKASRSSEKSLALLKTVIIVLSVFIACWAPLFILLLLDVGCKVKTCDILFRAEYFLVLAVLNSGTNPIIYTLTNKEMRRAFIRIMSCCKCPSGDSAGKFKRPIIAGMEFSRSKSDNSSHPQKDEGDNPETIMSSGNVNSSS

- fold less potent than the homolog 4q at S1P4 ([1]; versus 4q): approximately 128 fold
SMILES: Cc1cc(C)c(N(C)C(=O)c2ccc(-c3cc(Cl)ccc3Cl)o2)c(C)c1 [4r]

- IC50 [2]: > 25 µM
- IC50 [3]: > 25 µM
- IC50 [4]: > 25 µM
SMILES: Cc1cccc(C)c1NC(=O)c1ccc(-c2cc(Cl)ccc2Cl)o1 [compound 1, 5-(2,5-dichlorophenyl)-N-(2,6-dimethylphenyl)furan-2-carboxamide]

- fold less potent than mono-chlorinated 9c at S1P4 ([1]; versus 9c): 7 fold
- fold less potent than the hit (1) at S1P4 [1]: 25 fold
SMILES: Cc1cccc(C)c1NC(=O)c1ccc(-c2ccc(Cl)cc2Cl)o1 [9a]

- fold less potent than the hit (1) at S1P4 [1]: 6 fold
SMILES: Cc1cccc(C)c1NC(=O)c1ccc(-c2cccc(Cl)c2)o1 [9b]

- S1P4 activity in words [1]: inactive
SMILES: Cc1cccc(C)c1NC(=O)c1ccc(-c2c(C)cccc2C)o1 [9j]

- fold less potent than the hit (1) at S1P4 [1]: 3 fold
SMILES: Cc1cccc(C)c1N(C)C(=O)c1ccc(-c2ccccc2Cl)o1 [9c]

- fold more potent than 9k at S1P4 ([1]; versus 9k): 1.5 fold
SMILES: Cc1cscc1-c1ccc(C(=O)Nc2c(C)cccc2C)o1 [9l]

- S1P4 activity in words [1]: suppressed completely the activity
SMILES: O=C(c1ccc(-c2cc(Cl)ccc2Cl)o1)N1CCc2ccccc21 [4j]

- IC50 [1]: 0.036 µM
SMILES: Cc1cc(CO)cc(C)c1NC(=O)c1ccc(-c2cc(Cl)ccc2Cl)o1 [4t]
